Consider twelve compounds from ChEMBL document CHEMBL3112484, “Design, synthesis, and biological evaluation of a series of piperazine ureas as fatty acid amide hydrolase inhibitors” (Bioorg Med Chem, 2014).

The subject of series [1] is Mus musculus. In words: Analgesic activity in ICR mouse assessed as inhibition of acetic acid-induced writhing at 10 mg/kg, po pretreated for 60 mins followed by acetic acid-challenge measured for 20 mins relative to control. The class given is functional. In short, it runs like this: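 Mice received compound po at 10 mg/kg as a suspension in 0.5% methylcellulose (10 mL/kg). After 60 min, 0.6% (v/v) acetic acid (10 mL/kg) was given ip. Each mouse was then placed alone in an observation chamber. Treated mice were compared with vehicle-treated mice by Student's t-test.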

Series [2] deals with T1, Fatty-acid amide hydrolase 1 (Homo sapiens, UniProt O00519).
T1 sequence (O00519 whole entry): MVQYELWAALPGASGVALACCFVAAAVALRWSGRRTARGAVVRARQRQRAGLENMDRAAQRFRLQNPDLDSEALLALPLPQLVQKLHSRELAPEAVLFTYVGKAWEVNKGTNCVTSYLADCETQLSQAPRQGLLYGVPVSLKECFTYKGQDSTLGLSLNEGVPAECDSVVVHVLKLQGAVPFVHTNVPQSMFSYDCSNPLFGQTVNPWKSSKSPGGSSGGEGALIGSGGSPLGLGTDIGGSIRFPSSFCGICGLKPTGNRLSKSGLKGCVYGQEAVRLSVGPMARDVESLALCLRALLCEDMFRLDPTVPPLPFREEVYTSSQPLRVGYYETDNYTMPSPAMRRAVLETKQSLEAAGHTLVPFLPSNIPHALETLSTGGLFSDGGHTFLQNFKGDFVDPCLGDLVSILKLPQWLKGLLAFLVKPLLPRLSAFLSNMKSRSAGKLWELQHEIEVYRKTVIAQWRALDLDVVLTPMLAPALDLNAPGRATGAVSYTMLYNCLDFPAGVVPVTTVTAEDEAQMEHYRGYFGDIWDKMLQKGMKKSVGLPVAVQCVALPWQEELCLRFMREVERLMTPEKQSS
In words: Apparent inhibition of human FAAH expressed in CHOK1 cells using AMCAA as substrate after 30 mins by fluorescence assay. The format is cell-based, CHO-K1. In short, it runs like this: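 Enzyme source: CHO-K1 cells stably expressing human FAAH cloned from a human brain library, grown in Ham's F-12 with 10% FBS and 800 µg/mL G418, then homogenized in 10 mM Tris, 1 mM EDTA, 10 mM MgCl2. Fraction (125–250 ng final) was incubated with AMCAA at 37 °C in Tris-HCl pH 9.0 buffer with BSA. Fluorescence read at ex 355/em 460 nm; solvent = 100%, zero-time count = 0%. IC50 from a 30 min reaction.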

In series [3] the target is T2, Fatty-acid amide hydrolase 1 (Rattus norvegicus, UniProt P97612).
T2 sequence (P97612 whole entry): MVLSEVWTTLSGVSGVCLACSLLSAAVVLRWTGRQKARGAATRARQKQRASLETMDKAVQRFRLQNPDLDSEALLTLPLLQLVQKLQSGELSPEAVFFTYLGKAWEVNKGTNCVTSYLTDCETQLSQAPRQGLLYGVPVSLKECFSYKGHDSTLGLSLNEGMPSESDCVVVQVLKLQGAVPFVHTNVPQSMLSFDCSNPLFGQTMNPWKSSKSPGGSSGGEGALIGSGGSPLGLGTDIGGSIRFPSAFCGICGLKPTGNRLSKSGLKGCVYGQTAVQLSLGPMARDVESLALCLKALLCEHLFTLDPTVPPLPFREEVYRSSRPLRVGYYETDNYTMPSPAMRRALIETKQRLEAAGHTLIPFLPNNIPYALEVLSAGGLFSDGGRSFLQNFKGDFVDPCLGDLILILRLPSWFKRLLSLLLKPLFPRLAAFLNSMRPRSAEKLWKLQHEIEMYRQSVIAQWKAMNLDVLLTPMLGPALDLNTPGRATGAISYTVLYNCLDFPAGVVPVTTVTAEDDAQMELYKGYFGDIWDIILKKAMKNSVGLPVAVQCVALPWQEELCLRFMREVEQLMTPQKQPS
In words: Apparent inhibition of rat FAAH using AMCAA as substrate after 30 mins by fluorescence assay. Summed up: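 Rat FAAH enzyme fraction (125–250 ng final) was reacted with AMCAA substrate across a range of compound concentrations at 37 °C. Buffer: 125 mM Tris-HCl pH 9.0, 1 mM EDTA, 0.4 mM HEPES, 0.2% glycerol, 0.02% Triton X-100, 0.3% fatty acid free BSA. Fluorescence read at ex 355/em 460 nm, scaled to solvent (100%) and zero-time (0%). IC50 determined at a 30 min reaction.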

Series [4] is described as follows: Solubility of the compound in aqueous buffer at pH 6.8 by HPLC analysis. The class given is physicochemical. In short, it runs like this:
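Small volumes of compound DMSO solution were added to aqueous buffer at pH 6.8 and incubated. Precipitate was removed by filtration, and the filtrate concentration was measured by HPLC.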

For series [5], the system named is Brain. In words: AUC in rat brain at 0.03 mg/kg, po by LC/MS/MS analysis. The class given is ADME, organism-based. Details: dose 0.03 mg/kg, route oral. To be noted: in vivo. In short, it runs like this: (§1)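 Rats given single oral doses of 0.03, 0.3 or 3 mg/kg as a suspension in 0.5% methylcellulose. Brain drug levels were measured by LC/MS/MS over time, and AUC is reported in ng h/g. Each value is the mean of n = 3.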

For series [6], the system named is Brain. In words: AUC in rat brain at 3 mg/kg, po by LC/MS/MS analysis. The class given is ADME, organism-based. Details: dose 3 mg/kg, route oral. To be noted: in vivo. In short, it runs like this: as §1
Series [7] deals with Rattus norvegicus. In words: Analgesic activity in po dosed Sprague-Dawley rat complete Freund's adjuvant-induced inflammatory pain model assessed as attenuation of tactile allodynia administered for 5 days measured 4 hrs after treatment. The class given is functional, organism-based. The following applies: in the assay text read “administered 5 days after CFA injection” for “administered for 5 days”. In short, it runs like this: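 Six-week-old male Sprague Dawley rats received 150 µL CFA into the plantar surface of the right hind paw; sham rats got liquid paraffin instead. Five days after injection, a single oral dose of 1, 3 or 10 mg/kg was given, with 0.5% methylcellulose as vehicle. Ipsilateral tactile allodynia was scored blinded with von Frey filaments 4 h post-dose. Mean and SE, 8–10 rats.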

The target in series [8] is T3, Fatty-acid amide hydrolase 1 (Homo sapiens) (UniProt O00519).
T3 sequence (whole entry): T1 sequence (O00519 whole entry)
As to the kind of experiment: Irreversible inhibition of FAAH (unknown origin) using AMCAA as substrate at 10 nM by fluorescence assay. To be noted: TDE = time-dependent effect.

The subject of series [9] is Rattus norvegicus. As to the kind of experiment: Analgesic activity in po dosed Sprague-Dawley rat sciatic nerve injury-induced neuropathic pain model assessed as attenuation of tactile allodynia administered for 7 days measured 2 hrs after treatment. The class given is functional, organism-based. To be noted: in the assay text read “administered 7 days after nerve injury” for “administered for 7 days”. Summed up:
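Seven-week-old male Sprague Dawley rats under pentobarbital had the right common peroneal nerve tightly ligated with 4-0 silk and transected distally; in sham rats the nerve was exposed only. Seven days later, rats got an oral dose of 1, 3 or 10 mg/kg or 0.5% methylcellulose vehicle. Ipsilateral tactile allodynia was scored blinded with von Frey filaments 2 h post-dose. Mean and SE, 8 rats.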

Series [10] relates to Brain. As to the kind of experiment: AUC in rat brain at 0.3 mg/kg, po by LC/MS/MS analysis. The class given is ADME, organism-based. Set-up: dose 0.3 mg/kg, route oral. The following applies: in vivo. Summed up:
as §1

Series [11] in a line: Ratio of drug level in brain to plasma in rat at 3 mg/kg, po. The class given is ADME, organism-based. Details: dose 3 mg/kg, route oral. To be noted: read-out: BPR. In short, it runs like this: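 Rats were dosed orally at 0.03, 0.3 or 3 mg/kg as a suspension in 0.5% methylcellulose. Compound levels in plasma and brain were quantified by LC/MS/MS. Cmax, Tmax and AUC are means of n = 3.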

Values after ≈ are worked out from the molar mass of the structure shown. Some results are limits rather than exact numbers.

For the compound `O=C(Nc1cccnn1)N1CCN(c2nccc(-c3cc(F)ccc3F)n2)CC1`, in series [1], the inhibition in vivo at 10 mg/kg was determined as 2.2%. Further, the results for the IC50 in [2] and in series [3] were 0.025 nM and 0.17 nM, respectively. Besides, in series [4], the solubility is less than 0.06 µg/mL.
With `O=C(Nc1cccnn1)N1CCN(c2nccc(-c3ccc(F)c(F)c3)n2)CC1`, the AUC in series [5] was determined as 0 ng·h/g; in series [6], 15955 ng·h/g; in series [10] it was 898 ng·h/g. Moreover, the inhibition in vivo at 10 mg/kg in series [1] was found to be 34.7%. For the same compound, the IC50 was found to be 0.72 nM in [2] and 0.28 nM in series [3]. In addition, the Activity result in series [7] and in series [9] was “Dose-dependent effect” in each case. Moreover, in series [4], the solubility was determined as 3.1 µg/mL (≈ 7.8 µM). Moreover, the inhibition result in [8] is “tde”. In addition, the Kp in [11] was determined as 2.
Regarding `O=C(Nc1cccnn1)N1CCN(c2nccc(-c3cccc(F)c3F)n2)CC1`, the inhibition in vivo at 10 mg/kg in [1] is 18.9%. In addition, the results for the IC50 in series [2] and in [3] were 0.072 nM and 1.2 nM, respectively. In series [4], this compound displayed a solubility of 0.16 µg/mL (≈ 0.403 µM).
Regarding `CCCCC/C=C\C/C=C\C/C=C\C/C=C\CCCC(=O)NCCO` [ANANDAMIDE], the AUC in series [5] was determined as 64.3 ng·h/g; in series [6] it was 311.6 ng·h/g; in series [10], 232.9 ng·h/g.
For the compound `O=C(Nc1cccnn1)N1CCN(c2nccc(-c3cc(F)cc(F)c3)n2)CC1`, the inhibition in vivo at 10 mg/kg in series [1] was determined as 0.9%. The IC50 in [2] turned out to be 0.08 nM; in series [3], 0.34 nM. This compound gave a solubility in [4] of 0.1 µg/mL (≈ 0.252 µM).
Consider `O=C(Nc1cccnn1)N1CCN(c2ccnc(-c3ccc(F)cc3F)n2)CC1`, for which the half-inhibitory concentration (IC50) in series [2] is 23 nM; in series [3], 34 nM. In addition, in series [4], the concentration in solution (solubility) was 52 µg/mL (≈ 131 µM).
`O=C(Nc1cccnn1)N1CCN(c2cc(-c3ccc(F)cc3F)ccn2)CC1`: the IC50 in series [2] turned out to be 2.2 nM; in [3] it was 4.3 nM.
Regarding `O=C(Nc1cccnn1)N1CCN(c2ccnc(-c3ccc(F)cc3F)c2)CC1`, the IC50 in series [2] amounted to 28 nM; in series [3], 12 nM.
On to `O=C(Nc1cccnn1)N1CCN(c2cc(-c3ccc(F)cc3F)ncn2)CC1`, for which the values for the IC50 in series [2] and in series [3] were 1.5 nM and 1.7 nM, respectively.
`O=C(Nc1cccnn1)N1CCN(c2nccc(-c3ccc(F)cc3F)n2)CC1`: the IC50 in [2] worked out at 1.1 nM; in series [3] it was 0.43 nM. The same compound gave a solubility in series [4] of 0.85 µg/mL (≈ 2.14 µM).
Consider `O=C(Nc1cccnn1)N1CCN(c2cncc(-c3ccc(F)cc3F)c2)CC1`, for which the IC50 in series [2] turned out to be 140 nM; in series [3], 74 nM.
For `O=C(Nc1cccnn1)N1CCN(c2cccc(-c3ccc(F)cc3F)n2)CC1`, the half-inhibitory concentration (IC50) in series [2] worked out at 36 nM; in series [3] it was 13 nM.
